Measurements as given in ChEMBL document CHEMBL1133942, “Synthesis and bioactivities of novel pyridazine derivatives: inhibitors of interleukin-1 beta (IL-1beta) production” (Bioorg Med Chem Lett, 2001).
Activity calls are given as the source filed them. The calls are words filed in the database; no cut-off is given here.

Assays:
[1] = tested on: HL-60; test: Inhibitory concentration against interleukin-1 beta production in HL-60 cells stimulated with lipopolysaccharide (LPS).; type: functional, cell-based; conditions: Homo sapiens
How it was run: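 IC50 obtained by comparing IL-1β yield with an untreated control to which no test compound was added.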

[2] = tested on: Mus musculus; test: Observation of behavior in mice after ip administration at the dose of 30 mg/kg; Depression of spontaneous locomotor activity; type: functional, organism-based; set-up: dose 30 mg/kg
[3] = tested on: Mus musculus; test: Observation of behavior in mice following 30 mg/kg i.p. administration; No significant change.; type: functional, organism-based; set-up: dose 30 mg/kg
[4] = species: Mus musculus; test: Number of dead mice/total number of mice used; 6/8; type: ADME, organism-based; conditions: in vivo
[5] = tested on: Mus musculus; test: Observation of behavior in mice after ip administration at the dose of 30 mg/kg; symptoms were tremor, dyspnea, difficulty in walking and death; type: functional, organism-based; set-up: dose 30 mg/kg
[6] = tested on: Mus musculus; test: Observation of behavior in mice after ip administration at the dose of 30 mg/kg; Weak sedation; type: functional, organism-based; set-up: dose 30 mg/kg

Structure (SMILES) | IC50 [1] | Symptoms [3] | other results
CCCN(c1cc(-c2ccc(OC)cc2)c(-c2ccc(OC)cc2)nn1)c1ccc(F)cc1F | 3.16 µM | No significant change | –
C[C@]12C=CC(=O)C=C1CCC1[C@@H]2[C@@H](O)C[C@@]2(C)[C@H]1CC[C@]2(O)C(=O)CO (single isomer, unassigned) [PREDNISOLONE] | 0.76 µM | inactive | –
COc1ccc(-c2cc(Oc3ccc(Cl)cc3Cl)nnc2-c2ccc(OC)cc2)cc1 | 2.54 µM | No significant change | –
COc1ccc(-c2cc(C#N)nnc2-c2ccc(OC)cc2)cc1 | 0.09 µM | – | Activity [4]: 6; Symptoms [5]: Tremor, dyspnea, difficulty in walking and death
COc1ccc(-c2cc(Oc3ccc(F)cc3F)nnc2-c2ccc(OC)cc2)cc1 | 2.32 µM | – | Symptoms [2]: Depression of spontaneous locomotor activity
COc1ccc(-c2ncc(C#N)nc2-c2ccc(OC)cc2)cc1 | 6.6 µM | – | Symptoms [6]: Weak sedation
COc1ccc(-c2cc(Nc3ccc(F)cc3F)nnc2-c2ccc(OC)cc2)cc1 | 1.92 µM | No significant change | –
COc1ccc(-c2cc(NCc3ccccc3)nnc2-c2ccc(OC)cc2)cc1 | > 100 µM | – | –
COc1ccc(-c2cc(Sc3ccc(F)cc3F)nnc2-c2ccc(OC)cc2)cc1 | 1.87 µM | – | Symptoms [6]: Weak sedation
COc1ccc(-c2cc(Oc3ccncc3)nnc2-c2ccc(OC)cc2)cc1 | 1.24 µM | No significant change | –
COc1ccc(-c2cc(Oc3ccc(C#N)cc3)nnc2-c2ccc(OC)cc2)cc1 | > 100 µM | No significant change | –
COc1ccc(-c2cc(Oc3cc(F)cc(F)c3)nnc2-c2ccc(OC)cc2)cc1 | 1.38 µM | No significant change | –
COc1ccc(-c2cc(Sc3ccccc3)nnc2-c2ccc(OC)cc2)cc1 | 20.5 µM | No significant change | –
COc1ccc(-c2cnc(C#N)nc2-c2ccc(OC)cc2)cc1 | 2.88 µM | No significant change | –
COc1ccc(-c2cc(-c3ccccc3)nnc2-c2ccc(OC)cc2)cc1 | 2.81 µM | No significant change | –
COc1ccc(-c2cc(Nc3cc(OC)c(OC)c(OC)c3)nnc2-c2ccc(OC)cc2)cc1 | > 100 µM | No significant change | –
COc1ccc(-c2cc(Oc3cccc([N+](=O)[O-])c3)nnc2-c2ccc(OC)cc2)cc1 | 2.36 µM | No significant change | –

The remaining compounds from weak to strong by IC50 [1], led by results:

IC50 [1] | Structure (SMILES) | Symptoms [3] | other results
0.63 µM | COc1ccc(-c2cc(Oc3ccc([N+](=O)[O-])cc3)nnc2-c2ccc(OC)cc2)cc1 | No significant change | –
0.46 µM | COc1ccc(-c2cc(Oc3ccc(F)c(F)c3)nnc2-c2ccc(OC)cc2)cc1 | – | –
0.45 µM | COc1ccc(Oc2cc(-c3ccc(OC)cc3)c(-c3ccc(OC)cc3)nn2)cc1 | – | –
0.35 µM | COc1ccc(-c2cc(Oc3c(F)cccc3F)nnc2-c2ccc(OC)cc2)cc1 | No significant change | –
0.2 µM | COc1ccc(-c2cc(Sc3cc(Cl)c(Cl)c(Cl)c3)nnc2-c2ccc(OC)cc2)cc1 | No significant change | –
0.19 µM | COc1ccc(-c2cc(Oc3c(F)c(F)cc(F)c3F)nnc2-c2ccc(OC)cc2)cc1 | No significant change | –
0.18 µM | COc1ccc(-c2cc(Oc3cc(F)ccc3F)nnc2-c2ccc(OC)cc2)cc1 | – | –
0.16 µM | COc1ccc(-c2cc(Oc3cccc(C#N)c3)nnc2-c2ccc(OC)cc2)cc1 | – | –
0.15 µM | COc1ccc(-c2cc(Oc3ccccc3C#N)nnc2-c2ccc(OC)cc2)cc1 | No significant change | –
0.12 µM | COc1ccc(-c2cc(Oc3cccc(F)c3F)nnc2-c2ccc(OC)cc2)cc1 | No significant change | –
0.1 µM | COc1ccc(-c2cc(Oc3ccccc3)nnc2-c2ccc(OC)cc2)cc1 | No significant change | –
0.04 µM | COc1ccc(-c2cc(Oc3c(F)c(F)c(F)c(F)c3F)nnc2-c2ccc(OC)cc2)cc1 | – | Symptoms [2]: Depression of spontaneous locomotor activity
